Assay results published in ChEMBL document CHEMBL5107942, “Boron-based hybrids as novel scaffolds for the development of drugs with neuroprotective properties” (RSC Med Chem, 2021).
Activity calls are given as the source filed them. The rule behind the calls is not given here.

Columns and labels:
SH-SY5Y [1] = experiment: Neuroprotective activity against amyloid beta (1 to 42)-induced neurotoxicity in human SH-SY5Y cells assessed as increase in cell viability at 100 uM incubated for 24 hrs by MTT assay; type: functional
Method in brief: (§1)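 Differentiated SH-SY5Y cells co-treated 24 h with compound (0.1–100 μM) and Aβ1-42 (20 μM). Vehicle 0.1% DMSO; 1% Triton X positive control. MTT added for 3 h at 37 °C, formazan dissolved in DMSO, absorbance read at 570 nm. Mean ± SD from at least six independent experiments.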

SH-SY5Y [2] = experiment: Neuroprotective activity against amyloid beta (1 to 42)-induced neurotoxicity in human SH-SY5Y cells assessed as increase in cell viability at 0.1 to 100 uM incubated for 24 hrs by MTT assay; type: functional, cell-based; conditions: dose 0.1-100 µM; method in brief: as §1
SH-SY5Y [3] = experiment: Neuroprotective activity against amyloid beta (1 to 42)-induced Alzheimer's disease model in human SH-SY5Y cells assessed as reduction in necrosis rate at 25 to 50 uM incubated for 24 hrs by Annexin V-FITC/propidium iodide staining flow cytometry; type: functional, cell-based; conditions: dose 25-50 µM, DDE = dose-dependent effect
Method in brief: (§2)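 Differentiated SH-SY5Y cells given 24 h Aβ1-42 (20 μM) with or without compound. 5 x 10^4 cells pelleted and resuspended in 1X binding buffer. Annexin V-FITC and PI added, 5 min in the dark, then fixed in 4% paraformaldehyde. Flow cytometry sorted cells into viable, early apoptotic, late apoptotic/necrotic and necrotic fractions.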

SH-SY5Y [4] = experiment: Antioxidant activity against amyloid beta (1 to 42)-induced Alzheimer's disease model in human SH-SY5Y cells assessed as decrease of TOS level at 50 uM; type: functional, cell-based
Method in brief: (§3)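 Differentiated SH-SY5Y cells: grown in DMEM:F12 with 10% FBS, then 10 μg/mL retinoic acid for 5 days, then serum-free medium with 10 μM retinoic acid and 25 ng/mL BDNF. Co-exposed 24 h to Aβ1-42 (20 μM) plus compound. Vehicle 0.1% DMSO. Automated kits on culture samples. TAC: ABTS decolorization at 660 nm, Trolox calibration. TOS: ferrous-to-ferric chelator oxidation, H2O2 calibration, µM H2O2 equivalent/L. n = 6.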

SH-SY5Y [5] = experiment: Neuroprotective activity against amyloid beta (1 to 42)-induced Alzheimer's disease model in human SH-SY5Y cells assessed as protection against amyloid beta (1 to 42)-induced nuclear integrity damage at 25 uM incubated for 24 hrs by Hoechst 33258 staining fluorescence microscopy; type: functional, cell-based
Method in brief: (§4)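 RA/BDNF-differentiated SH-SY5Y cells incubated 24 h with Aβ1-42 (20 μM) alone or with test agent at 25 or 50 μM. Fixed in 4% paraformaldehyde in PBS, 30 min at 4 °C. Stained with 1 mM Hoechst 33258 for 5 min at room temperature. Nuclear morphology examined by fluorescence microscopy.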

SH-SY5Y [6] = experiment: Neuroprotective activity against amyloid beta (1 to 42)-induced neurotoxicity in human SH-SY5Y cells assessed as increase in cell viability at 25 uM incubated for 24 hrs by LDH release assay; type: functional
Method in brief: (§5)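 Differentiated SH-SY5Y cells exposed 24 h to compound with Aβ1-42 (20 μM). Supernatant mixed 1:1 with LDH reaction mixture and held 30 min at room temperature. Lactate-to-pyruvate conversion with NAD+ reduction read as absorbance at 490 nm. Mean ± SD, at least six independent experiments.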

SH-SY5Y [7] = experiment: Neuroprotective activity against amyloid beta (1 to 42)-induced Alzheimer's disease model in human SH-SY5Y cells assessed as reduction in necrosis rate incubated for 24 hrs by Annexin V-FITC/propidium iodide staining flow cytometry; type: functional; set-up: scale not given: the % may be the effect or the level left; method in brief: as §2
SH-SY5Y [8] = experiment: Neuroprotective activity against amyloid beta (1 to 42)-induced neurotoxicity in human SH-SY5Y cells assessed as increase in cell viability at 25 uM incubated for 24 hrs by MTT assay; type: functional; method in brief: as §1
SH-SY5Y [9] = experiment: Antioxidant activity against amyloid beta (1 to 42)-induced Alzheimer's disease model in human SH-SY5Y cells assessed as increase of TAC level at 50 uM by ABTS assay; type: functional, cell-based; method in brief: as §3
[10] = Induction of DNA damage in human blood assessed as increase in 8-OH-dG level at 0.1 to 100 uM incubated for 24 hrs; type: toxicity, tissue-based; conditions: dose 0.1-100 µM
Method in brief: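 Heparinized human peripheral blood cultured with phytohemagglutinin in PB-MAX medium, with compounds added at culture start. 8-OH-dG measured by competitive ELISA (8-OH-dG–AChE conjugate competing for monoclonal antibody). Detects free and DNA-incorporated 8-OH-dG. Read at 405–420 nm.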

SH-SY5Y [11] = experiment: Neuroprotective activity against amyloid beta (1 to 42)-induced neurotoxicity in human SH-SY5Y cells assessed as increase in cell viability at 50 uM incubated for 24 hrs by LDH release assay; type: functional; method in brief: as §5
SH-SY5Y [12] = experiment: Neuroprotective activity against amyloid beta (1 to 42)-induced neurotoxicity in human SH-SY5Y cells assessed as increase in cell viability at 50 uM incubated for 24 hrs by MTT assay; type: functional; method in brief: as §1
SH-SY5Y [13] = experiment: Neuroprotective activity against amyloid beta (1 to 42)-induced Alzheimer's disease model in human SH-SY5Y cells assessed as inhibition of apoptosis at 50 uM incubated for 24 hrs by Hoechst 33258 staining fluorescence microscopy; type: functional, cell-based; method in brief: as §4
SH-SY5Y [14] = experiment: Neuroprotective activity against amyloid beta (1 to 42)-induced neurotoxicity in human SH-SY5Y cells assessed as increase in cell viability at 100 uM incubated for 24 hrs by LDH release assay; type: functional; method in brief: as §5
SH-SY5Y [15] = experiment: Antioxidant activity against amyloid beta (1 to 42)-induced Alzheimer's disease model in human SH-SY5Y cells assessed as decrease of TOS level at 25 uM; type: functional, cell-based; method in brief: as §3
SH-SY5Y [16] = experiment: Neuroprotective activity against amyloid beta (1 to 42)-induced Alzheimer's disease model in human SH-SY5Y cells assessed as inhibition of apoptosis at 25 uM incubated for 24 hrs by Hoechst 33258 staining fluorescence microscopy; type: functional, cell-based; method in brief: as §4
SH-SY5Y [17] = experiment: Neuroprotective activity against amyloid beta (1 to 42)-induced Alzheimer's disease model in human SH-SY5Y cells assessed as protection against amyloid beta (1 to 42)-induced nuclear integrity damage at 50 uM incubated for 24 hrs by Hoechst 33258 staining fluorescence microscopy; type: functional, cell-based; method in brief: as §4
[18] = Genotoxicity in human blood assessed as frequency of sister chromatid exchange at 0.1 to 100 uM by BrdU/Giemsa staining based fluorescence assay; type: toxicity, tissue-based; conditions: dose 0.1-100 µM
Method in brief: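 Human peripheral blood cultured in PB-MAX karyotyping medium with phytohemagglutinin; compounds added just before incubation. BrdU added; demecolcine at 70 h 30 min. Then 0.075 M KCl hypotonic treatment, methanol/acetic acid (3:1) fixation, slides aged 3 days, fluorescence plus Giemsa staining. 25 second-division metaphases (42–46 chromosomes) scored per condition; result given as SCEs/cell.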

SH-SY5Y [19] = experiment: Antioxidant activity against amyloid beta (1 to 42)-induced Alzheimer's disease model in human SH-SY5Y cells assessed as increase of TAC level at 25 uM by ABTS assay; type: functional, cell-based; method in brief: as §3
SH-SY5Y [20] = experiment: Neuroprotective activity against amyloid beta (1 to 42)-induced Alzheimer's disease model in human SH-SY5Y cells assessed as decrease in AChE activity at 25 uM incubated for 24 hrs by Colorimetric assay; type: functional; set-up: scale not given: the % may be the effect or the level left
Method in brief: (§6)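 SH-SY5Y cells grown in DMEM:F12 with 10% FBS, differentiated with retinoic acid for 5 days, then serum-free medium with 10 μM retinoic acid plus 25 ng/mL BDNF, used within 10 days. Co-treated with 20 μM Aβ1-42 for 24 h; DMSO ≤0.1% vehicle. Cells lysed 15 min at room temperature, centrifuged; AChE measured in supernatant by colorimetric kit at 410 nm.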

SH-SY5Y [21] = experiment: Neuroprotective activity against amyloid beta (1 to 42)-induced Alzheimer's disease model in human SH-SY5Y cells assessed as decrease in AChE activity at 50 uM incubated for 24 hrs by Colorimetric assay; type: functional; set-up: scale not given: the % may be the effect or the level left; method in brief: as §6

SMILES | Activity (SH-SY5Y [1]) | Activity (SH-SY5Y [2]) | Activity (SH-SY5Y [3]) | Activity (SH-SY5Y [4]) | Activity (SH-SY5Y [5]) | Activity (SH-SY5Y [6]) | Activity (SH-SY5Y [7]) | Activity (SH-SY5Y [8]) | Activity (SH-SY5Y [9]) | Activity [10] | Activity (SH-SY5Y [11]) | Activity (SH-SY5Y [12]) | Activity (SH-SY5Y [13]) | Activity (SH-SY5Y [14]) | Activity (SH-SY5Y [15]) | Activity (SH-SY5Y [16]) | Activity (SH-SY5Y [17]) | Activity [18] | Activity (SH-SY5Y [19]) | Activity (SH-SY5Y [20]) | also measured
CC1(C)C2CC3OB(CNC(=O)CCCC[C@H]4CCSS4)O[C@]3(C)C1C2 (stereo partly drawn) | 32.92% | Active | Dde | Active | Active | 62.91% | 68.38% | 25.14% | Active | Non-Toxic | 67.37% | 29.94% | Active | 70.65% | Active | Active | Active | Non-Toxic | Active | 18.77% | Activity (SH-SY5Y [21]): 22.96%
O=C(O)CCCCC1CCSS1 (stereo not drawn) [LIPOIC ACID, ALPHA] | 20.73% | Active | Dde | Active | Active | 53.05% | 65.97% | 14.78% | Active | Non-Toxic | 58.68% | 19.01% | Active | 59.86% | Active | Active | Active | Non-Toxic | Active | 13.17% | Activity (SH-SY5Y [21]): 16.66%
CC12CC3CC(C)(C1)CC(N)(C3)C2 [MEMANTINE] | 17.08% | Active | Dde | Active | Active | 56.81% | 61.67% | 17.27% | Active | Non-Toxic | 59.15% | 19.38% | Active | 57.28% | Active | Active | Active | Non-Toxic | Active | 14.57% | Activity (SH-SY5Y [21]): 19.47%
